Results reported in ChEMBL document CHEMBL1131236, “Antitumor agents. 185. Synthesis and biological evaluation of tridemethylthiocolchicine analogues as novel topoisomerase II inhibitors” (J Med Chem, 1998).
≈ marks a conversion by molar mass, not a printed value.

How the values were obtained:
Tubulin = type: protein-complex assay
DNA topoisomerase II [1] = biological target: T1, DNA topoisomerase II (Homo sapiens, UniProt P11388+Q02880); assay: In vitro inhibitory activity at 100 uM against topoisomerase II measured as ATP-dependent unknotting of P4 DNA compared to enzyme and DNA control.; type: protein assay
[2] = biological target: T2, DNA topoisomerase 1 (Homo sapiens) (UniProt P11387); assay: In vitro inhibitory activity at 100 uM against topoisomerase I measured as ATP-independent relaxation of supercoiled plasmid DNA compared to enzyme and DNA control.
T2 sequence (whole entry): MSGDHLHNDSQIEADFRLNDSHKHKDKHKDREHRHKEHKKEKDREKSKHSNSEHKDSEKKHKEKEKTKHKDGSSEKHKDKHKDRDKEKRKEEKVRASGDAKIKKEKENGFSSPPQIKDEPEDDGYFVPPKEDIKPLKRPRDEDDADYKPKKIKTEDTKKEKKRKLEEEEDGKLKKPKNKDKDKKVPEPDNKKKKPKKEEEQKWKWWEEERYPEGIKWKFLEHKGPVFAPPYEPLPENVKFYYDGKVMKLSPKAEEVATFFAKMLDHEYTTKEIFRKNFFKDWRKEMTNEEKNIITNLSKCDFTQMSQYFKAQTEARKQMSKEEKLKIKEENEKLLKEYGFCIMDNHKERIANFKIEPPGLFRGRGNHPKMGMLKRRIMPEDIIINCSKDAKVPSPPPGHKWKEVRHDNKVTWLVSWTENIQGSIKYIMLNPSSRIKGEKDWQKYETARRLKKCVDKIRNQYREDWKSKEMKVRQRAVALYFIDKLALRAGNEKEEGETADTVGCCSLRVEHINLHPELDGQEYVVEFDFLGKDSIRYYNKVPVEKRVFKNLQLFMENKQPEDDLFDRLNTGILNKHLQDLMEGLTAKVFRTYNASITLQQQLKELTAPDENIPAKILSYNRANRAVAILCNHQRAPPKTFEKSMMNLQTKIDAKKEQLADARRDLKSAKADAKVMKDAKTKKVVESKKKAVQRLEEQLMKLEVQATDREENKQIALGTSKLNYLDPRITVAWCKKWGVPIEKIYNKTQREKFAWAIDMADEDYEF

DNA topoisomerase II [3] = biological target: T1, DNA topoisomerase II; assay: In vitro activity against mammalian topoisomerase II measured as ATP-dependent unknotting of P4 DNA compared to enzyme and DNA control; type: protein assay
Method in brief: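 Topo II inhibition read as ATP-dependent unknotting of P4 DNA, compared with enzyme-only and DNA-only control reactions.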

Tubulin alpha chain = Tubulin alpha chain (Sus scrofa, UniProt P02550); assay: In vitro inhibition of mammalian tubulin polymerization by 50%; Inactive
Chain of Tubulin alpha chain (P02550 whole entry, looked up): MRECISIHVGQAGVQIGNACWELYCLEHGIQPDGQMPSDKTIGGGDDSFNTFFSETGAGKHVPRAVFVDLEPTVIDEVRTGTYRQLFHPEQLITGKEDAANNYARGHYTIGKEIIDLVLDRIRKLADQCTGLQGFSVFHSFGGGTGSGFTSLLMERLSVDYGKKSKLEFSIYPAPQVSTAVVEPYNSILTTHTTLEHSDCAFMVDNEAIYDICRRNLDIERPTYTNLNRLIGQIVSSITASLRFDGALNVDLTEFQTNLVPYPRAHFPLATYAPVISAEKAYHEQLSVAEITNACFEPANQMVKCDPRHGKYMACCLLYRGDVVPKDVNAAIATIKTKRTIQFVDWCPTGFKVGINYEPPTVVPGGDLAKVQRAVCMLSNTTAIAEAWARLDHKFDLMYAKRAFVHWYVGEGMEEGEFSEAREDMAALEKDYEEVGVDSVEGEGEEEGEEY

SK-MEL-2 [4] = assay: In vitro growth inhibition of SK-MEL-2, malignant melanoma.; type: functional, cell-based; details: Homo sapiens
Method in brief: (§1)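 Human tumor lines screened in-house: KB, A549, MCF-7, CAKI-1 and SK-MEL-2. Read-out was SRB staining with absorbance at 562 nm.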

CAKI-1 [5] = assay: (§2) In vitro percent inhibition of CAKI-1, Kidney carcinoma; type: functional, Homo sapiens; parameters: concentration or dose not given beside the values
KB [6] = assay: In vitro growth inhibition of KB, epidermoid carcinoma of the nasopharynx.; type: functional, cell-based; details: Homo sapiens
Method in brief: as §1

MCF7 [7] = assay: (§3) In vitro growth inhibition of MCF-7, breast adenocarcinoma.; type: functional, cell-based; details: Homo sapiens
Method in brief: as §1

MCF7 [8] = assay: In vitro percent inhibition of MCF-7, breast adenocarcinoma.; type: functional, Homo sapiens
CAKI-1 [9] = assay: In vitro growth inhibition of CAKI-1, Kidney carcinoma; type: functional, cell-based; details: Homo sapiens
Method in brief: as §1

SK-MEL-2 [10] = assay: In vitro percent inhibition of SK-MEL-2 cells, malignant melanoma.; type: functional, Homo sapiens; parameters: concentration or dose not given beside the values
A549 [11] = assay: In vitro growth inhibition of A549, lung carcinoma.; type: functional, cell-based; details: Homo sapiens
Method in brief: as §1

A549 [12] = assay: In vitro percent inhibition of A549, lung carcinoma.; type: functional, Homo sapiens
A549 [13] = assay: In vitro percent inhibition of A549, lung carcinoma; type: functional, Homo sapiens
A549 [14] = assay: In vitro growth inhibition of A549, lung carcinoma; type: functional, cell-based; details: Homo sapiens
Method in brief: as §1

MCF7 [15] = assay: as §3; type: functional, Homo sapiens
Method in brief: as §1

KB [16] = assay: In vitro growth inhibition of KB, epidermoid carcinoma of the nasopharynx; type: functional, cell-based; details: Homo sapiens
Method in brief: as §1

KB [17] = assay: In vitro epidermoid carcinoma of the nasopharynx; type: functional, Homo sapiens
Method in brief: as §1

SK-MEL-2 [18] = assay: In vitro percent inhibition of SK-MEL-2, malignant melanoma.; type: functional, Homo sapiens
KB [19] = assay: In vitro percent inhibition of KB, epidermoid carcinoma of the nasopharynx.; type: functional, Homo sapiens
CAKI-1 [20] = assay: as §2; type: functional, Homo sapiens
A549 [21] = assay: In vitro percent inhibition of A549, lung carcinoma.; Range 18-43
MCF7 [22] = assay: In vitro percent inhibition of MCF-7, breast adenocarcinoma.; Range 23-48; type: functional, Homo sapiens
SK-MEL-2 [23] = assay: In vitro percent inhibition of SK-MEL-2 cells, malignant melanoma.; Range 26-41; type: functional, Homo sapiens
CAKI-1 [24] = assay: In vitro percent inhibition of CAKI-1, Kidney carcinoma; Range 12-38; type: functional, Homo sapiens

Compound	IC50 (Tubulin) [µM]	inhibition (DNA topoisomerase II [1]) [%]	inhibition [2] [%]	EC50 (SK-MEL-2 [4]) [µg/mL]	EC50 (KB [6]) [µg/mL]	EC50 (MCF7 [7]) [µg/mL]	EC50 (CAKI-1 [9]) [µg/mL]	EC50 (A549 [11]) [µg/mL]	further results
CSc1ccc2c(cc1=O)[C@@H](NC(=O)c1ccc(F)cc1)CCc1cc(O)c(O)c(O)c1-2	> 40	100	0						
CSc1ccc2c(cc1=O)[C@@H](NC(=O)c1ccc(NC(=O)C34CCC(C)(C(=O)O3)C4(C)C)cc1)CCc1cc(O)c(O)c(O)c1-2 (stereo partly drawn)	> 40	0	0						
COc1c(O)c(O)cc2c1-c1ccc(SC)c(=O)cc1[C@@H](NC(C)=O)CC2									IC50 (DNA topoisomerase II [3]): 38 µM
COc1cc([C@@H]2c3cc4c(cc3[C@@H](O[C@@H]3O[C@@H]5CO[C@@H](C)O[C@H]5[C@H](O)[C@H]3O)[C@H]3COC(=O)[C@H]23)OCO4)cc(OC)c1O [ETOPOSIDE]									IC50 (Tubulin alpha chain): Not Active
CSc1ccc2c(cc1=O)[C@@H](NC(=O)c1ccc([N+](=O)[O-])cc1)CCc1cc(O)c(O)c(O)c1-2	> 40	100	< 100	> 9.6	7.7 (≈ 16 µM)	> 9.6	> 9.6	> 9.6	Inhibition (CAKI-1 [5]): 20%; Inhibition (MCF7 [8]): 38%; Inhibition (SK-MEL-2 [10]): 0%; Inhibition (A549 [12]): 36%
CSc1ccc2c(cc1=O)[C@@H](NC(=O)c1ccccc1[N+](=O)[O-])CCc1cc(O)c(O)c(O)c1-2	> 40	100	0						
CSc1ccc2c(cc1=O)[C@@H](NC(=O)C13CCC(C)(C(=O)O1)C3(C)C)CCc1cc(O)c(O)c(O)c1-2 (stereo partly drawn)	> 40	0	0						
CSc1ccc2c(cc1=O)[C@@H](NC(=O)c1cccc([N+](=O)[O-])c1)CCc1cc(O)c(O)c(O)c1-2	> 40	100	0						
CSc1ccc2c(cc1=O)[C@@H](NC(=O)c1ccc([N+](=O)[O-])cc1)CCc1cc(OC(=O)C(C)C)c(OC(=O)C(C)C)c(OC(=O)C(C)C)c1-2	> 40	0	0	27.6 (≈ 40 µM)	25.5 (≈ 36.9 µM)	> 27.6	> 27.6		Inhibition (A549 [13]): 19%; Inhibition (CAKI-1 [5]): 17%; Inhibition (MCF7 [8]): 43%; EC50 (A549 [14]): > 27.6 µg/mL
CSc1ccc2c(cc1=O)[C@@H](NC(=O)c1cc([N+](=O)[O-])cc([N+](=O)[O-])c1)CCc1cc(O)c(O)c(O)c1-2	> 40	100	0						
CCC(=O)Oc1cc2c(c(OC(=O)CC)c1OC(=O)CC)-c1ccc(SC)c(=O)cc1[C@@H](NC(=O)c1ccc([N+](=O)[O-])cc1)CC2	> 40	0	0	12.9 (≈ 19.9 µM)	12.3 (≈ 19 µM)	> 12.9	> 25.9	> 25.9	Inhibition (CAKI-1 [5]): 16%; Inhibition (MCF7 [15]): 40%; Inhibition (A549 [12]): 29%
COc1cc2c(c(OC)c1OC)-c1ccc(OC)c(=O)cc1[C@@H](NC(C)=O)CC2 [COLCHICINE]				0.008 (≈ 0.02 µM)	0.002 (≈ 0.00501 µM)	> 0.4	0.4 (≈ 1 µM)	0.022 (≈ 0.0551 µM)	
Br.CSc1ccc2c(cc1=O)[C@@H](NC(=O)c1ccc(N)cc1)CCc1cc(O)c(O)c(O)c1-2	> 40			> 19.5	4.8	10.7	> 19.5	9.7	Inhibition (CAKI-1 [5]): 37%; Inhibition (SK-MEL-2 [10]): 42%
COc1cc2c(c(O)c1O)-c1ccc(SC)c(=O)cc1[C@@H](NC(C)=O)CC2									IC50 (DNA topoisomerase II [3]): > 150 µM
CSc1ccc2c(cc1=O)[C@@H](NC(=O)c1ccc(CBr)cc1)CCc1cc(O)c(O)c(O)c1-2	> 40	100	0						
CSc1ccc2c(cc1=O)[C@@H](NC(=O)c1ccc(N)cc1)CCc1cc(O)c(O)c(O)c1-2		100	0						
CSc1ccc2c(cc1=O)[C@@H](NC(C)=O)CCc1cc(O)c(O)c(O)c1-2						13.6 (≈ 36.4 µM)			EC50 (KB [16]): > 17.8 µg/mL; IC50 (DNA topoisomerase II [3]): 9 µM; Inhibition (CAKI-1 [5]): 22%; Inhibition (SK-MEL-2 [10]): 0%; Inhibition (KB [17]): 0%
CCCCCC(=O)N[C@H]1CCc2cc(O)c(O)c(O)c2-c2ccc(SC)c(=O)cc21	> 40	100	0						
Br.CSc1ccc2c(cc1=O)[C@@H](N)CCc1cc(O)c(O)c(O)c1-2		100	0	> 13.2	> 13.2	> 13.2	> 13.2	> 13.2	Inhibition (SK-MEL-2 [18]): 0%; Inhibition (MCF7 [8]): 23%; Inhibition (KB [19]): 0%; Inhibition (A549 [12]): 0%; Inhibition (CAKI-1 [20]): 2%
CSc1ccc2c(cc1=O)[C@@H](NC(=O)c1ccc([N+](=O)[O-])cc1)CCc1cc(OC(C)=O)c(OC(C)=O)c(OC(C)=O)c1-2	> 40	0	0	> 0.3	2.7 (≈ 4.45 µM)	> 0.15	> 0.3	> 0.15	Inhibition (A549 [21]): 18%; Inhibition (MCF7 [22]): 23%; Inhibition (SK-MEL-2 [23]): 26%; Inhibition (CAKI-1 [24]): 12%
CSc1ccc2c(cc1=O)[C@@H](NC(=O)c1ccc(Cl)cc1)CCc1cc(O)c(O)c(O)c1-2	> 40	100	0						
CSc1ccc2c(cc1=O)[C@@H](NC(=O)C13CC4CC(CC(C4)C1)C3)CCc1cc(O)c(O)c(O)c1-2	> 40	0	0						
CSc1ccc2c(cc1=O)[C@@H](NC(=O)c1cc(O)c(O)c(O)c1)CCc1cc(O)c(O)c(O)c1-2	> 40	100	100	> 9.6	9.6 (≈ 19.9 µM)	8.6 (≈ 17.8 µM)	> 9.6	> 9.6	Inhibition (CAKI-1 [5]): 29%; Inhibition (SK-MEL-2 [10]): 30%; Inhibition (A549 [12]): 30%
